The text below walks through data of publication PMC5892780 (RMD Open, 2018).

Data set [1] in a line: Plasma and urine PK of verinurad in the presence of febuxostat. Conditions: for Tmax: human, plasma, oral; for fe0-24: urine, geometric mean (95% CI). The class given is in vivo, human.
The next data set concerns humans. Conditions: doses as low as 2.5 mg; cited from earlier work.
Data set [2] deals with adults with gout. Nature of the data set: Safety assessment. The class given is in vivo, human. Conditions: febuxostat 80 mg-alone group. The method, boiled down:
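Subjects (sUA ≥8 mg/dL, creatinine clearance ≥60 mL/min) received colchicine 0.6 mg flare prophylaxis. Once-daily oral dosing with the test compounds was given after a standardised breakfast. Safety was monitored throughout and at day 42 (±2) follow-up: AEs coded by MedDRA V.17.0, clinical laboratory tests, vital signs, ECGs and physical examinations.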

The subject of data set [3] is adults with gout. Kind of data set: Serum urate. The data set is classed as in vivo, human. The method, boiled down: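 Gout patients were dosed orally once daily after a standardised breakfast, 7 days per treatment period. Serum was sampled at screening, baseline (day –1) and weekly for 4 weeks, within 30 min predose and at preset intervals up to 24 h postdose. Emax is the maximum percent change from baseline. A mixed-effects model used treatment and period as fixed effects, subject as random effect and baseline as covariate; data were pooled across cohorts.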

Data set [4] relates to adults with gout. Nature of the data set: Urinary xanthine and hypoxanthine excretion. The class given is in vivo, human. Conditions: febuxostat 40 mg alone; urine. The method, boiled down: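 Urine from gout patients on once-daily oral treatment (total catch, day –1 and weekly for 4 weeks, with a fixed water-loading schedule) was assayed for xanthine and hypoxanthine by LC/MS/MS. Assay performance was monitored with quality control samples prepared in blank matrix. These analytes served as a marker of the functional activity of the 40 mg partner-drug dose.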

The test system of data set [5] is adults with gout. Kind of data set: Urinary uric acid pharmacodynamics. The class given is in vivo, human. The procedure, abridged:
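Total-catch urine was collected on day –1, then weekly for 4 weeks, in 1 h up to 2 or 10 h intervals. On collection days subjects drank 240 mL water on waking, 240 mL with the dose, ~160 mL/h for 12 h and 240 mL at 22 h. ReUR, AeUR, CLUR and FEUA were derived per time point per 24-h collection. Analysis used a mixed-effects model with baseline covariate.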

The nature of data set [6]: Plasma PK of febuxostat alone or in the presence of verinurad. The data set is classed as in vivo, human. Conditions: for GMR AUC0-24 / GMR Cmax: GMR (90% CI). The procedure, abridged:
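Adults with gout took the test compounds orally once daily, about 30 min after a standardised breakfast (approximately 650 kcal, 35% fat), in 7-day treatment periods. Blood was drawn weekly for 4 weeks, within 30 min predose and at intervals up to 24 h postdose. Plasma was separated by centrifugation, extracted by protein precipitation and analysed by LC/MS/MS. Cmax and AUC0-24 were compared by mixed-effects model (treatment fixed, subject random).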

The next data set has as its system patients with gout. Conditions: lesinurad 400 mg vs lesinurad 200 mg plus febuxostat or febuxostat alone; cited from earlier work.
Setting [7] is: febuxostat 40 mg + verinurad 2.5 mg vs febuxostat alone.
Setting [8] is: febuxostat 40 mg + verinurad 5 mg vs febuxostat alone.
[9] abbreviates: febuxostat 40 mg + verinurad 20 mg vs febuxostat alone.
[10] abbreviates: febuxostat 80 mg + verinurad 2.5 mg vs febuxostat alone.
Setting [11] is: febuxostat 80 mg + verinurad 5 mg vs febuxostat alone.
Where [12] appears, read: febuxostat 80 mg + verinurad 10 mg vs febuxostat alone.
The mark [13] stands for this setting: febuxostat 80 mg + verinurad 15 mg vs febuxostat alone.

Each structure is given as a SMILES string.

The Tmax is the time at which the peak concentration occurs. For `CC(C)(Sc1ccncc1-c1ccc(C#N)c2ccccc12)C(=O)O` [verinurad], the Tmax was 2.5 to 4 h in data set [1] (Median Tmax of verinurad, range over verinurad 2.5-20 mg with febuxostat 40 or 80 mg); 3.5 h in data set [1] (Tmax, verinurad 2.5 mg + febuxostat 40 mg, median (range)); 2.5 h in data set [1] (Tmax, verinurad 2.5 mg + febuxostat 80 mg, median (range)); 3.5 h in data set [1] (Tmax, verinurad 5 mg + febuxostat 40 mg, median (range)); 4 h in data set [1] (Tmax, verinurad 5 mg + febuxostat 80 mg, median (range)); 3 h in data set [1] (Tmax, verinurad 10 mg + febuxostat 40 mg, median (range)). Besides, the Tmax stood at 3 h in data set [1] (Tmax, verinurad 10 mg + febuxostat 80 mg, median (range)); 3 h in data set [1] (Tmax, verinurad 15 mg + febuxostat 40 mg, median (range)); 3 h in data set [1] (Tmax, verinurad 20 mg + febuxostat 40 mg, median (range)). For the same compound, the fe0-24 was 0.661 (0.437 to 1.00) % in data set [1] (verinurad 2.5 mg + febuxostat 40 mg); 0.622 (0.347 to 1.11) % in data set [1] (verinurad 2.5 mg + febuxostat 80 mg); 0.657 (0.444 to 0.970) % in data set [1] (verinurad 5 mg + febuxostat 40 mg); 0.640 (0.392 to 1.05) % in data set [1] (verinurad 5 mg + febuxostat 80 mg); 0.810 (0.622 to 1.05) % in data set [1] (verinurad 10 mg + febuxostat 40 mg); 1.03 (0.710 to 1.49) % in data set [1] (verinurad 10 mg + febuxostat 80 mg). Besides, the fe0-24 in data set [1] (verinurad 15 mg + febuxostat 40 mg) was 0.692 (0.561 to 0.853) %; in data set [1] (verinurad 15 mg + febuxostat 80 mg), 0.816 (0.493 to 1.35) %; in data set [1] (verinurad 20 mg + febuxostat 40 mg) it was 0.717 (0.542 to 0.949) %. Besides, the “Verinurad Ae0-24 (amount excreted unchanged in urine)” value in data set [1] (verinurad 2.5 mg with febuxostat 80 mg) is recorded as 15.5 µg; in data set [1] (verinurad 20 mg with febuxostat 40 mg), 143 µg. In addition, in the data set with humans, the “sUA lowering in humans” value is reported as “significant sUA lowering”.
As to `Cc1nc(-c2ccc(OCC(C)C)c(C#N)c2)sc1C(=O)O` [febuxostat], the “TEAE of severe intensity” value in the data set on adults with gout [2] was “a severe case of hypertriglyceridaemia”. The figures for the “Emax, maximum percent decrease in sUA from baseline” value in the data set with adults with gout [3] (febuxostat 40 mg alone) and with adults with gout [3] (febuxostat 80 mg alone) were 42% and 55%, respectively. In addition, in the data set with adults with gout [4], the “Increase in mean excretion of hypoxanthine” value turned out to be 527%. Moreover, the “Increase in mean excretion of xanthine” value in the data set on adults with gout [4] stood at 1965%. Further, in the data set on adults with gout [5] (febuxostat 40 and 80 mg alone), the “Mean maximum urinary uric acid excretion rate (ReUR) compared with baseline” value is recorded as “reduced below baseline”. Further, the “Influence on FEUA” value in the data set on adults with gout [5] (febuxostat 40 or 80 mg administered alone) was “did not influence”. For the same compound, the “Influence on CLUR” value in the data set on adults with gout [5] (febuxostat 40 or 80 mg administered alone, data not shown) was “did not influence”. The “GMR AUC0-24” value in data set [6] (setting [7]) was 94.2 (88.1 to 101) %; in data set [6] (setting [8]), 92.4 (89.0 to 95.8) %; in data set [6] (setting [9]) it was 94.1 (89.4 to 99.0) %; in data set [6] (setting [10]) it was 98.6 (94.5 to 103) %; in data set [6] (setting [11]) it was 89.3 (82.8 to 96.3) %; in data set [6] (setting [12]) it was 94.2 (90.7 to 97.9) %. Besides, in data set [6] (setting [13]), the “GMR AUC0-24” value is given as 92.9 (84.1 to 103) %. The “GMR Cmax” value in data set [6] (setting [7]) is recorded as 91.2 (69.3 to 120) %; in data set [6] (setting [8]), 85.6 (75.7 to 96.7) %; in data set [6] (setting [9]), 114 (92.0 to 141) %; in data set [6] (setting [10]) it was 146 (130 to 165) %; in data set [6] (setting [11]) it was 89.9 (68.8 to 117) %; in data set [6] (setting [12]) it was 101 (87.9 to 116) %. Also, in data set [6] (setting [13]), the “GMR Cmax” value is reported as 123 (88.3 to 173) %. Further, the “Febuxostat exposures alone vs in combination with verinurad” value in data set [6] (febuxostat 40 or 80 mg) is “equivalence”.
Take `O=C(O)CSc1nnc(Br)n1-c1ccc(C2CC2)c2ccccc12` [lesinurad]: the “Rates of renal adverse effects” value in the data set on patients with gout was “increased rates of renal adverse effects”.
